ChEMBL document CHEMBL1938284, “Synthesis and biological activity of novel organoselenium derivatives targeting multiple kinases and capable of inhibiting cancer progression to metastases” (Eur J Med Chem, 2012)

Assay: Antiproliferative activity against human MDA231 cells after 72 hrs by MTT assay
Format: functional, cell-based
Conditions: MDA-MB-231, 72 h
Summary of the method: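 MTT read-out on MDA-231 cells. 1×10^3 exponentially growing cells seeded and incubated 24, 48 and 72 h. Medium replaced with 1 mg/mL MTT for 3–4 h at 37 °C.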

Row | Structure (SMILES) | IC50 [µM]
1 | O=c1c2ccccc2[se]n1[C@@H]1O[C@H](CO)[C@H](O)[C@H](O)[C@H]1O | > 100
2 | O=c1c2ccccc2[se]n1[C@@H]1O[C@H](CO)[C@@H](O[C@@H]2O[C@H](CO)[C@H](O)[C@H](O)[C@H]2O)[C@H](O)[C@H]1O | > 100
3 | CC(=O)OC[C@H]1O[C@@H](n2[se]c3ccccc3c2=O)[C@H](OC(C)=O)[C@@H](OC(C)=O)[C@H]1OC(C)=O | 21
4 | CC(=O)OC[C@H]1O[C@@H](OCCn2[se]c3ccccc3c2=O)[C@H](OC(C)=O)[C@@H](OC(C)=O)[C@@H]1OC(C)=O | 35
5 | O=c1c2ccccc2[se]n1CCO[C@@H]1O[C@H](CO)[C@@H](O)[C@H](O)[C@H]1O | > 100
6 | CC(=O)OC[C@H]1O[C@@H](n2[se]c3ccccc3c2=O)[C@H](OC(C)=O)[C@@H](OC(C)=O)[C@@H]1O[C@@H]1O[C@H](COC(C)=O)[C@@H](OC(C)=O)[C@H](OC(C)=O)[C@H]1OC(C)=O | 20
7 | O=c1c2ccccc2[se]n1[C@@H]1O[C@H](CO)[C@@H](O[C@@H]2O[C@H](CO)[C@@H](O)[C@H](O)[C@H]2O)[C@H](O)[C@H]1O | > 100
